Screens as filed in PubChem.
Sampled rows, rich in hits. Any-hit rate of the full collection: about 0.9%.
S1P4 antag – S1P4 receptor antagonists, primary screen, cell-based | S1P4-expressing cells, antagonist mode, reporter read-out | inhibition, % at 4.98 µM | Sphingosine 1-phosphate receptor 4 (Homo sapiens), O95977 | 220,000 compounds, 0.26% hits; in the data active means inhibition above about 29%;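 further: 0% = wells stimulated with agonist and 100% = vehicle wells without agonist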
S1P4 ag – S1P4 receptor agonists, primary screen, cell-based; Sphingosine 1-phosphate receptor 4 (Homo sapiens), O95977; S1P4-expressing cell line, agonist reporter assay; activation, % at 4.98 µM; 220,000 compounds, 0.35% hits; in the data active means activation above about 11%;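 further: 0% = DMSO vehicle and 100% = reference agonist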
Mdm2 ligase inh – MDM2-luciferase reporter signal enhancers, primary screen, MDM2 E3 ligase inhibitor project, cell-based, luminescence, 1536-well | E3 ubiquitin-protein ligase Mdm2 (Homo sapiens), Q00987 | signal enhancement, % at 5 µM | AID 1230, 2008 | 210,000 compounds, 0.11% hits | cell-based MDM2 ubiquitination luciferase reporter, 2 h; 0 = plate control, 100 = twice control, blank-subtracted;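 active means signal enhancement of 30% or more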;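 further: luminescence tracks abundance of the self-degrading MDM2-luciferase fusion protein; higher signal means inhibition of MDM2 E3 ligase activity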
Target sequence (Q00987 whole entry, looked up, the tested form may be a part): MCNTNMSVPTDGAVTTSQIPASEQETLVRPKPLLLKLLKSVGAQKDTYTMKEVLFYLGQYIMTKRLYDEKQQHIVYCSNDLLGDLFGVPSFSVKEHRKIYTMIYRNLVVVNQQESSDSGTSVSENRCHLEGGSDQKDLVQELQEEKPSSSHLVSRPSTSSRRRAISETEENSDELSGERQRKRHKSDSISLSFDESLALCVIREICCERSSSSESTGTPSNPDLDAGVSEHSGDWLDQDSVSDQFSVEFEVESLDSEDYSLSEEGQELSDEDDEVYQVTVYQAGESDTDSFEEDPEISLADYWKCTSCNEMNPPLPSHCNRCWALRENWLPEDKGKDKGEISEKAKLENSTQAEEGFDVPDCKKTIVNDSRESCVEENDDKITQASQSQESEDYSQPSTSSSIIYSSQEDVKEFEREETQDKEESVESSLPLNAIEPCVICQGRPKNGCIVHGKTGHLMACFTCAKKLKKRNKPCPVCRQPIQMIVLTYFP
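Assay system: stable mammalian line carrying autodegrading MDM2–luciferase fusion reporter; Input: 2000 cells in each well; Compound dosing: single-point 5 µM; Schedule: 2 h compound exposure at 37 °C; Signal: SteadyLite luciferase luminescence after 15 min room-temperature reagent incubation; Evaluation: % luminescence enhancement versus blank-corrected plate control mean; Benchmarks: plate controls and plate blanks.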
Calb biofilm kill – clotrimazole potentiators killing C. albicans biofilm, primary screen, 4-compound mixtures. 120,000 compounds, 0.02% hits. AID 1242, 2008. inhibition, % at 7.6 µM. C. albicans biofilm persisters + clotrimazole, fluorescence viability; primary screen in compound mixtures of four per well;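 further: compounds exposed to preformed 24 h biofilms for 48 h; 0% = untreated biofilm control and 100% = clotrimazole plus chlorhexidine kill blank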
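Incubation: 24 h biofilm formation, then 48 h compound exposure, 37 °C | Material: C. albicans biofilms | Buffer or medium: RPMI/MOPS medium, pH 7.0 | Measured by: 2-h Alamar Blue fluorescence, 535/590 nm excitation/emission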
S1P3 antagonist – S1P3 receptor antagonists, primary screen, cell-based. Sphingosine 1-phosphate receptor 3 (Homo sapiens), Q99500. CHO S1P3 NFAT-BLA reporter, FRET fluorescence, antagonist mode. inhibition, % at 4.98 µM. 170,000 compounds, 0.27% hits. AID 485, 2006;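 active means inhibition above the plate cutoff, the mean inhibition of test wells on that plate plus 3 SD, cut at about 28% in these data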;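 further: cells challenged with S1P at its EC80 of 0.8 µM; blue over green emission ratio from cleaved BLA substrate after 4 h stimulation; 0% = S1P-stimulated wells and 100% = unstimulated DMSO-only wells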
S1P4 antag conf – S1P4 receptor antagonists, human, confirmation, cell-based; shares compounds with S1P4 antag; S1P4-expressing cell line, antagonist mode, reporter read-out; AID 1524, 2009; 520 compounds, 71% hits; inhibition, % at 4.98 µM; in the data active means inhibition above about 30%
S1P1 antagonist – S1P1 receptor antagonists, human, counter-screen for S1P4 antagonist project, cell-based; shares compounds with S1P4 antag; cell-based S1P1 antagonist counterscreen, inhibition; inhibition, % at 4.98 µM; 520 compounds, 37% hits; AID 1564, 2009; in the data active means inhibition above about 40%;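 further: receptor stimulated with S1P near its EC80; 0% = agonist stimulated wells and 100% = vehicle only wells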
* hit, by the source's call; . = not tested or not shown.

SMILES	S1P4 antag	S1P4 ag	Mdm2 ligase inh	Calb biofilm kill	S1P3 antagonist	S1P4 antag conf	S1P1 antagonist
N#Cc1ccc(C(=O)NC2CCCc3ccccc32)cc1 (centres undefined)	-26	-1	-14	1	-12	.	.
O=C(/C=C/c1ccncc1)c1ccc(NC(=O)c2ccccc2F)cc1	37*	2	-7	14	1	.	.
CN(C)c1ccc(C(=O)c2ccc(N(C)C)c3ccccc23)cc1	34*	-1	19	9	.	50*	60*
CCc1nc2ccc(C(=O)NCc3ccco3)cc2nc1CC	1	-1	-2	.	4	.	.
O=C1c2cccc3c([N+](=O)[O-])ccc(c23)C(=O)N1Cc1cccnc1	72*	2	-17	21	7	95*	42*
O=C(/C=C/c1ccc([N+](=O)[O-])cc1)NCc1cccnc1	-9	-1	-20	.	.	.	.
Cc1ccc[n+](CC(=O)/C=C2\N(C)c3ccccc3C2(C)C)c1	-30	1	-3	19	3	.	.
COc1cc2c3nnc(-c4ccccc4)c-3cn(Cc3ccccc3F)c2cc1OC	84*	-5	-16	13	11	86*	128*
CCCN1C(=O)S/C(=C/c2ccc(N3CCOCC3)o2)C1=O	33*	-2	-7	0	-4	14	7
Cc1cc(Nc2ccccc2)nc2cc(O)ccc12	92*	0	.	16	-15	81*	41*
CC(c1ccco1)N(C(=O)c1ccccc1NS(=O)(=O)c1ccc(Cl)c([N+](=O)[O-])c1)c1ccccn1 (centres undefined)	-3	-1	4	12	-1	.	.
O=C(N/N=C/c1ccc([N+](=O)[O-])cc1)c1cc2ccccc2o1	-25	1	-56	10	-8	.	.
COc1cc(SC)ccc1C(=O)Nc1c(C)cccc1C	81*	0	-5	16	0	85*	12
O=C(NCC1(N2CCCCC2)CCCCC1)C1CC(=O)N(c2ccc3c(c2)OCCO3)C1 (centres undefined)	10	2	-15	8	-4	.	.
O=C(NC(=S)Nc1ccc2oc(-c3cccnc3)nc2c1)c1cccc(Cl)c1	3	-6	19	.	.	.	.
CC1(C)O[C@@H]2C[C@H]3[C@@H]4C[C@H](F)C5=CC(=O)CC[C@]5(C)[C@H]4[C@@H](O)C[C@]3(C)[C@]2(C(=O)CO)O1	59*	-1	.	12	-18	0	17
Cc1ccc(C)c(N(C(=O)Cn2nnc3ccccc32)C(C(=O)NCc2ccco2)c2ccncc2)c1 (centres undefined)	34*	-1	-12	.	-20	0	15
Cc1ccc(NC(=O)CN(C)C(=O)c2ccc(S(=O)(=O)N(C)c3ccccc3)cc2)cc1	-16	0	3	11	-4	.	.
CCCCN(C(=O)/C=C/c1ccco1)c1c(N)n(Cc2ccccc2)c(=O)[nH]c1=O	-13	-1	-3	2	5	.	.
Cc1ccc(OC2=NS(=O)(=O)c3ccccc32)cc1	12	1	-8	.	.	.	.
Cc1cc(S(=O)(=O)N2CCN(C(=O)CCC(=O)N3CCOCC3)CC2)ccc1Br	-8	-1	.	16	11	.	.
CCCCn1c(=O)[nH]c2nc3cc(N)ccc3nc2c1=O	-13	2	-7	5	11	.	.
COc1ccc(Nc2cc(C)c3ccc(O)cc3n2)cc1	88*	0	-14	4	-6	65*	30
Cn1c(CN2CCN(C(=O)c3ccc(F)cc3)CC2)nc2cc([N+](=O)[O-])ccc21	-30	4	-8	8	-4	.	.
O=C(/C=C/c1ccc([N+](=O)[O-])cc1)c1cccnc1	34*	1	-19	12	-4	79*	52*
SMILES	S1P4 antag	S1P4 ag	Mdm2 ligase inh	Calb biofilm kill	S1P3 antagonist	S1P4 antag conf	S1P1 antagonist
COc1cc(NC(=S)Nc2ccccn2)c(OC)cc1Cl	23	-2	1	9	-10	.	.
N#C/C(=C\c1ccccc1OCc1ccc(C(=O)O)cc1)C(=O)Nc1ccc(O)cc1	-25	1	-24	-4	-3	.	.
COC(=O)c1ccc2c(c1)C(C)(C)C(/C=C/c1ccc(O)cc1)=[N+]2C	42*	-1	-9	.	.	120*	157*
Cc1nccn1CCCN1C(=O)OC2(CCCCC2)C1(C)O (centres undefined)	32*	-3	1	14	-6	2	0
NCCCC[C@@H]1NC(=O)c2cc([N+](=O)[O-])cc(I)c2SC[C@@H](C(=O)NCC(N)=O)NC(=O)CNC1=O	-11	2	.	17	-15	.	.
Oc1ccc2ccccc2c1N=Nc1ccccn1	50*	-4	-15	.	.	78*	83*
CCOC(=O)c1cnc(SC2CC(=O)N(c3ccc(C)cc3)C2=O)nc1N (centres undefined)	44*	-2	-3	.	.	14	16
COc1ccc(NC(=O)/C(Cl)=C(/Cl)S(=O)Cc2ccccc2)cn1 (centres undefined)	91*	-3	-5	.	.	123*	68*
O=C(NCc1cccnc1)/C(=C/c1ccc(-c2cccc(Cl)c2)o1)S(=O)(=O)c1ccccc1	65*	0	-17	.	.	105*	72*
CC(C)(C)c1ccc(C(O)CCCN2CCC(C(O)(c3ccccc3)c3ccccc3)CC2)cc1 (centres undefined)	33*	-1	.	12	-10	6	-6
COc1cc(-c2nc3n(n2)C(c2ccncc2)C(C(N)=O)=C(C)N3)cc(OC)c1OC (centres undefined)	66*	0	3	.	-5	-1	5
Cc1cccc(C)c1NC(=O)c1ccc(-c2ccc(Cl)cc2Cl)o1	96*	1	-9	.	.	111*	-2
O=C(/C(=C/c1ccc(Cl)cc1)c1nc2ccccc2[nH]1)c1cccs1	44*	-1	-19	.	.	116*	74*
COc1ccc(CC(=O)NNS(=O)(=O)c2ccc(F)cc2)cc1OC	6	1	-6	2	-16	.	.
CN(C)c1ccc(C(=O)NC2CCCc3ccccc32)cc1 (centres undefined)	48*	-1	-1	6	-6	56*	-10
COCC(C)NC(C(=O)Nc1ccc(C)c(Cl)c1)c1ccccc1 (centres undefined)	-3	2	-12	.	.	.	.
CCOC(=O)c1cc(-c2ccc(OC)cc2)nn1-c1ccc(C(=O)O)cc1	-5	-1	-9	22	-8	.	.
CCCC(c1nnnn1Cc1ccco1)N1CCN(c2ccccc2)CC1 (centres undefined)	-2	0	-2	12	3	.	.
